The values below come from article PMC3205354 (Chemistry & biology, 2011).

pKd: −log10 of the molar value.

Assay [1] concerns the target T1, FAPP1 PH domain (Homo sapiens, UniProt Q9HB20).
T1 sequence (Q9HB20 1-99): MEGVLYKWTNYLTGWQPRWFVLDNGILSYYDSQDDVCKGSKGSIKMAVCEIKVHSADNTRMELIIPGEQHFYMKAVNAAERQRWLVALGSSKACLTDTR
Conditions: 5 mol% in monolayer; ref He, et al., 2011; cited from earlier work.

Assay [2] relates to GST-fusion FAPP1 PH domain. Kind of assay: Liposome binding assay. Also on record: species or system human. The following applies: SUVs of POPC, POPE, POPS and PI (50:20:15:15); 20 mM MOPS, 100 mM KCl, pH 7.0. The procedure, abridged: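 GST-tagged FAPP1 PH expressed in E. coli BL21(DE3) and purified on glutathione Sepharose. Lipids dried from CHCl3:MeOH:H2O (65:25:4) were resuspended in MOPS/KCl buffer and extruded 19 times through a 1 µm membrane. Liposomes were pelleted at 25,000 × g for 20 min, resuspended, and incubated with protein (stock 1.7 µg/µl) for 1 hr at room temperature. They were re-pelleted, and pellet and supernatant were analysed by SDS-PAGE.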

Assay [3] concerns the target T1, FAPP1 PH domain. Kind of assay: SPR equilibrium binding to lipid vesicles. Conditions: read-out: Kd (SPR); POPC/POPE/PI (75:20:5) liposomes; 10 mM HEPES (pH 7.4), 160 mM KCl, 25°C.
Assay [4] addresses T1, FAPP1 PH domain. Kind of assay: NMR 1H,15N HSQC titration. The assay is classed as binding. Conditions: read-out: Kd (NMR); 25 mM Bis-Tris, 150 mM NaCl, pH 6.5, 25°C. Put shortly:
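Human FAPP1 PH (aa 1–99), ¹⁵N-labeled, expressed in E. coli Rosetta (DE3) pLysS in ¹⁵NH₄Cl minimal medium (0.1 mM IPTG, room temperature, 6 hr). It was purified on Talon resin, His tag removed with thrombin, then size exclusion. HSQC spectra of 0.1–0.2 mM protein were recorded at 600 MHz with stepwise ligand addition. Normalized ¹H/¹⁵N shift changes were fitted against ligand and protein concentrations to give Kd.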

The term pKd denotes the Kd on a negative log10 scale, so that one unit is a factor of ten. In the case of `CCCCCCCCCCCCCCCC(=O)OC[C@H](COP(=O)(O)O[C@H]1[C@H](O)[C@@H](O)[C@H](OP(=O)(O)O)[C@@H](O)[C@H]1O)OC(=O)CCCCCCCCCCCCCCC` [C16-PtdIns(4)P], the “surface pressure (πc)” value on FAPP1 PH domain [1] is recorded as 33 mN/m. Also, the “partitioning of GST-FAPP1 PH between supernatant and pelleted SUVs” value in assay [2] is reported as “half of the protein associated with SUVs”. Also, at FAPP1 PH domain [3], the pKd was 6.34.

Consider `O=P(O)(O)OC1[C@@H](O)[C@@H](O)C(OP(=O)(O)O)[C@H](O)[C@H]1O` (stereo partly shown) [Ins(1,4)P2, inositol 1,4-bisphosphate], for which the pKd on FAPP1 PH domain [4] is 1.70.
